{"data": "Measurements gathered from unrelated publications", "ABCG2": "Broad substrate specificity ATP-binding cassette transporter ABCG2 (ABCG2, Homo sapiens, UniProt Q9UNQ0)"}
{"SMILES": "CCCN/C(=N/C)c1ccc(NC(=O)c2ccc(C(=O)Nc3ccc(/C(=N\\C)NCCC)cc3)cc2)cc1", "tested on": "K562", "assay": "cell growth or viability", "measurement": "IC50", "value": "10.1 µM"}
{"SMILES": "COc1cc(Nc2ncc(F)c(Nc3ccc4c(n3)NC(=O)C(C)(C)O4)n2)cc(OC)c1OC", "tested on": "ABCG2", "assay": "transporter uptake, inhibitor", "setting": "cell membranes", "measurement": "Ki", "value": "0.065 µM"}
{"SMILES": "COc1cccc(-c2n[nH]c(SCc3ccccn3)n2)c1OC", "test system": "female Sprague-Dawley rat, plasma", "setting": "intravenous, 1 mg/kg, 10 min, single dose", "measurement": "concentration", "value": "2680 ng/mL"}
{"SMILES": "Cc1n[nH]c(CC(=O)N2Cc3c(-c4ccc(C(=O)N5CCCc6ccccc65)cc4)cnn3C[C@H]2C)n1", "tested on": "ABCG2", "test system": "dog, MDCK-MDR1", "measurement": "Papp B→A", "value": "14.1 ×10⁻⁶ cm/s"}
{"SMILES": "Cc1noc(C)c1Cn1cc(N2C(=O)CN(Cc3cccc(O)c3)C2=O)cn1", "test system": "male Sprague-Dawley rat, plasma", "setting": "oral, 100 mg/kg, 1 h", "measurement": "concentration", "value": "30.5 ng/mL"}
{"SMILES": "C[C@H](C(=O)N1Cc2c(-c3ccc(C(=O)N4CCCc5ccccc54)cc3)cnn2C[C@H]1C)c1ccccc1", "tested on": "ABCG2", "test system": "dog, MDCK-MDR1", "measurement": "Papp B→A", "value": "8.4 ×10⁻⁶ cm/s"}
{"SMILES": "COc1cc(/C=N\\NC(=O)c2ccc(Br)cc2)ccc1OC(=O)c1cccs1", "tested on": "K562", "assay": "cell growth or viability", "measurement": "IC50", "value": "32.4 µM"}
{"SMILES": "C/C(O)=C(\\C#N)C(=O)Nc1ccc(C(F)(F)F)cc1", "tested on": "ABCG2", "test system": "Caco-2", "setting": "1 µM, 2 h, pH 7.4", "measurement": "efflux ratio", "value": 6.06}
{"SMILES": "CO[C@@H](C(=O)N1Cc2c(-c3ccc(C(=O)N4CCCc5ccccc54)cc3)cnn2C[C@H]1C(C)C)c1cnn(C)c1 (single isomer, unassigned)", "tested on": "ABCG2", "test system": "dog, MDCK-MDR1", "measurement": "Papp B→A", "value": "33.7 ×10⁻⁶ cm/s"}
{"SMILES": "Cc1nnc(SCC(=O)Nc2ccc(Br)cc2)nc1O", "tested on": "K562", "assay": "cell growth or viability", "measurement": "IC50", "value": "> 200 µM"}
{"SMILES": "CCOC(=O)[C@@]12C[C@@H]1[C@@H](n1ccc3c(NC)nc(C#Cc4ccc(Cl)s4)nc31)[C@H](O)[C@@H]2O", "test system": "male Sprague-Dawley rat, plasma", "setting": "oral, 1 mg/kg, 2 h", "measurement": "concentration", "value": "5.92 ng/mL"}
{"SMILES": "C/N=C(/NC)c1ccc(NC(=O)/C=C/c2ccc(/C=C/C(=O)Nc3ccc(/C(=N\\C)NC)cc3)cc2)cc1", "tested on": "K562", "assay": "cell growth or viability", "measurement": "IC50", "value": "4.31 µM"}
{"SMILES": "O=C(O)CSc1nnc(Br)n1-c1ccc(C2CC2)c2ccccc12", "tested on": "ABCG2", "assay": "transporter uptake, inhibitor", "test system": "Caco-2", "setting": "100 µM, 2 h", "measurement": "inhibition", "value": "38%"}
{"SMILES": "O=C(O)c1cc(Br)c(O)c(Br)c1", "tested on": "K562", "assay": "cell growth or viability", "measurement": "IC50", "value": "> 432 µM"}
{"SMILES": "CCc1cc(-c2noc(-c3cc(OC)nc(C4CCCC4)c3)n2)cc(C)c1OC[C@@H](O)CO", "test system": "Wistar rat, plasma", "setting": "oral, 0.3 mg/kg, 3 h, single dose", "measurement": "concentration", "value": "16.7 ng/mL"}
{"SMILES": "COc1ccc2c(=O)n(C)c(-c3ccccc3)nc2c1", "test system": "male Sprague-Dawley rat, lung", "setting": "oral, 30 mg/kg, 2 h", "measurement": "concentration", "value": "2.13 ng/mL"}
{"SMILES": "CSc1nc2nnnc(O)c2s1", "tested on": "K562", "assay": "cell growth or viability", "measurement": "IC50", "value": "> 640 µM"}
{"SMILES": "CC(C)[C@@H]1Cn2ncc(-c3ccc(C(=O)N4CCCc5ccccc54)cc3)c2CN1C(=O)Cc1ccccc1", "tested on": "ABCG2", "test system": "dog, MDCK-MDR1", "measurement": "Papp B→A", "value": "5.2 ×10⁻⁶ cm/s"}
